Experimental data reported in ChEMBL document CHEMBL1155286, “Second generation of 2H-benzimidazole 1,3-dioxide derivatives as anti-trypanosomatid agents: synthesis, biological evaluation, and mode of action studies” (Eur J Med Chem, 2009).
Active and inactive are the calls of the source. The rule behind the calls is not given here.

What was measured:
[1] = Selective index, ratio of ID50 for mouse J774 cells to ID50 for Leishmania braziliensis LTB300
Trypanosoma cruzi [2] = experiment: Antitrypanosomal activity against Trypanosoma cruzi Colombiana assessed as parasitic cytotoxicity at 25 uM after 5 days by MTT assay; format: functional
Outline: (§1)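 Single 25 μM dose for 5 days on exponential-phase epimastigotes in BHI-Tryptose + 5% FBS, 24-well plates; MTT 0.4 mg/mL, 3 h at 37 °C after PBS wash, formazan in DMSO, OD595. PCyt = [[…] (ODd − ODdm)/(ODc − ODcm)] × 100 with medium-only blanks, compound-in-medium blanks and growth controls; three independent experiments.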

Leishmania braziliensis [3] = experiment: Antiparasitic activity against Leishmania braziliensis MHOM/BR/00/LTB300 after 5 days by MTT assay; format: functional; conditions: MHOM/BR/00/LTB300, 120 h, read-out: ID50
Outline: (§2)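 Epimastigotes (T. cruzi strains, BHI-Tryptose + 5% FBS, 28 °C) or L. braziliensis LTB300 promastigotes (axenic RPMI + 5% FBS, 28 °C) from exponential culture in 24-well plates; compounds from DMSO stock added for 5 days. Washed in PBS, 0.4 mg/mL MTT at 37 °C for 3 h, formazan dissolved in DMSO, OD595 read. Triplicate per concentration, six growth controls; 1.0–50.0 μM dose-response, ID50 = concentration reducing absorbance ratio to 50%; three independent experiments.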

J774 = experiment: Cytotoxicity against mouse J774 cells at 100 uM relative to 5-((hydroxyimino)methyl)-2,2-dimethyl-2H-benzo[d]imidazole 1,3-dioxide; format: cell-based; conditions: j774, 100 µM
[4] = Selective index, ratio of ID50 for mouse J774 cells to ID50 for Trypanosoma cruzi Tulahuen 2
Trypanosoma cruzi [5] = experiment: Antitrypanosomal activity against Trypanosoma cruzi CL Brener epimastigotes assessed as parasitic cytotoxicity at 25 uM after 5 days by MTT assay; format: functional; outline: as §1
[6] = Cytotoxicity against mouse J774 cells; format: cell-based; conditions: read-out: ID50 (the source's name)
Trypanosoma cruzi [7] = experiment: Antitrypanosomal activity against Trypanosoma cruzi Tulahuen 2 epimastigotes assessed as inhibition of parasite growth after 5 days; format: functional; conditions: for IC50: Trypanosoma cruzi, Tulahuen 2, 120 h, read-out: ID50 (the source's name)
Outline: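 Stationary-phase (10-day) Tulahuen 2 epimastigotes inoculated at 1×10^6 cells/mL in BHI-Tryptose + 5% FBS, 28 °C, drug added from DMSO stock (final DMSO ≤0.4%; control 0.4% DMSO). Growth followed as A600; inhibition from day-5 vs day-0 absorbance relative to control. ID50 = concentration reducing absorbance ratio to 50%; three independent experiments.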

Trypanosoma cruzi [8] = experiment: Antitrypanosomal activity against Trypanosoma cruzi Y epimastigotes after 5 days by MTT assay; format: functional; conditions: 120 h, read-out: ID50; outline: as §2
Trypanosoma cruzi [9] = experiment: Inhibition of Mitochondrial dehydrogenase in Trypanosoma cruzi Y epimastigotes at 20 uM after 30 to 240 mins by MTT dye reduction assay in relative to control
Outline: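 Y-strain epimastigotes, 10^6 per well in 500 µL, 20 μM compound, 28 °C for 30–240 min with time-matched untreated controls. MTT (50 µL of 5 mg/mL) added for 4 h more, stopped with acidic isopropanol, A570 read; activity expressed as % of untreated parasites.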

Trypanosoma cruzi [10] = experiment: Reduction of end products excretion levels in Trypanosoma cruzi Y epimastigotes after 2 days by [1H]NMR method; format: functional, organism-based
Outline: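 Y-strain epimastigotes treated 2 days with 5 μM compound; culture centrifuged 1500 g, 10 min, 4 °C, parasite-free supernatant stored at −20 °C. Supernatant plus DMF internal standard and D2O run by 1H NMR with water suppression; metabolite peaks confirmed by spiking and standards, compared to untreated and parasite-free medium.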

Trypanosoma cruzi [11] = experiment: Trypanocidal activity against Trypanosoma cruzi CL Brener amastigotes infected in Vero cells assessed as parasite infection at 5 uM after 72 hrs; format: functional
Outline: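 Vero cells (4×10^7/L) on coverslips in modified Eagle's medium + 3% FBS, 37 °C; after 24 h infected with trypomastigotes (5×10^9/L) ± compound. Non-internalized parasites removed at 24 h, fresh medium ± compound, 72 h further incubation; May-Grünwald-Giemsa stain, 500 cells scored for % infected and amastigotes per cell; endocytic index = product of the two.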

Leishmania braziliensis [12] = experiment: Inhibition of Mitochondrial dehydrogenase in Leishmania braziliensis MHOM/BR/00/LTB300 at 20 uM after 30 to 240 mins by MTT dye reduction assay in relative to control
Trypanosoma cruzi [13] = experiment: Antitrypanosomal activity against Trypanosoma cruzi CL Brener trypomastigotes infected in Vero cells assessed as parasite lysis at 10 uM after 2 hrs relative to untreated control; format: functional
Outline: (§3)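 Cell-culture trypomastigotes released from infected Vero cells (37 °C, 5% CO2, 5–7 days), collected by centrifugation and allowed 4 h at 37 °C to swim off. Supernatant parasites exposed to 10.0–50.0 μM for 2–26 h; lysis counted in a Neubauer chamber relative to untreated parasites; three independent experiments.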

Trypanosoma cruzi [14] = experiment: Decrease of glucose uptake in Trypanosoma cruzi Y epimastigotes after 4 hrs relative to control; format: functional, organism-based
Outline: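 Y-strain epimastigotes (80×10^6/mL) washed and resuspended in PBS with 1 mM glucose, exposed 4 h to 20 μM compound from DMSO. Parasite-free supernatant refluxed 1 h with Benedict's reagent; remaining glucose quantified at 700 nm against a calibration curve.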

Trypanosoma cruzi [15] = experiment: Antitrypanosomal activity against Trypanosoma cruzi CL Brener trypomastigotes infected in Vero cells assessed as parasite lysis at 50 uM after 19 hrs relative to untreated control; format: functional; outline: as §3
Trypanosoma cruzi [16] = experiment: Trypanocidal activity against Trypanosoma cruzi CL Brener amastigotes infected in Vero cells assessed as parasite infection at 2.5 uM after 72 hrs
Trypanosoma cruzi [17] = experiment: Antitrypanosomal activity against Trypanosoma cruzi CL Brener trypomastigotes infected in Vero cells assessed as parasite lysis at 10 uM after 3 hrs relative to untreated control; format: functional; outline: as §3
Trypanosoma cruzi [18] = experiment: Antitrypanosomal activity against Trypanosoma cruzi CL Brener trypomastigotes infected in Vero cells assessed as parasite lysis at 25 uM after 19 hrs relative to untreated control; format: functional; outline: as §3
Trypanosoma cruzi [19] = experiment: Antitrypanosomal activity against Trypanosoma cruzi CL Brener trypomastigotes infected in Vero cells assessed as parasite lysis at 10 uM after 22 hrs relative to untreated control; format: functional; outline: as §3
Trypanosoma cruzi [20] = experiment: Antitrypanosomal activity against Trypanosoma cruzi CL Brener trypomastigotes infected in Vero cells assessed as parasite lysis at 10 uM after 26 hrs relative to untreated control; format: functional; outline: as §3
Trypanosoma cruzi [21] = experiment: Antitrypanosomal activity against Trypanosoma cruzi CL Brener epimastigotes after 5 days by MTT assay; format: functional; conditions: 120 h, read-out: ID50; outline: as §2
Trypanosoma cruzi [22] = experiment: Antitrypanosomal activity against Trypanosoma cruzi Colombiana after 5 days by MTT assay; conditions: 120 h, read-out: ID50

SMILES | IC50 (Trypanosoma cruzi [7]) | IC50 (Trypanosoma cruzi [8]) | Ratio [1] | Activity (Trypanosoma cruzi [2]) | IC50 (Leishmania braziliensis [3]) | Activity (J774) | Ratio [4] | Activity (Trypanosoma cruzi [5]) | CC50 [6] | also measured
CC1(Cc2ccccc2)[N+]([O-])=c2ccccc2=[N+]1[O-] | > 50 µM |  | 14.6 | 18.6% | 20.7 µM | 0.46% | <6 | 47% | 302 µM | 
COc1ccc(CC2(C)[N+]([O-])=c3ccccc3=[N+]2[O-])cc1 |  |  | >11.4 | 30.8% | 35 µM | 0.32% | 8 |  | > 400 µM | ID50 (Trypanosoma cruzi [7]): > 50 µM
COc1ccc2c(c1)=[N+]([O-])C1(CCCC1)[N+]=2[O-] | 25 µM | 4.9 µM | <2 | 17.3% | > 50 µM | 0.89% | 4 | 62.6% | 100 µM | 
CC1(C)[N+]([O-])=c2ccc(/C=N/O)cc2=[N+]1[O-] |  | 16.4 µM | <1.5 | 21.7% | > 50 µM |  | 6.2 | 46.6% | 77 µM | IC50 (Trypanosoma cruzi [21]): > 40 µM
Cc1c(Sc2ccccc2)[n+]([O-])c2cc(Cl)c(Cl)cc2[n+]1[O-] |  |  |  |  |  |  |  |  |  | Activity (Trypanosoma cruzi [9]): Active
CCCCCCCCCCCCCCCCOP(=O)([O-])OCC[N+](C)(C)C [MILTEFOSINE] |  |  | 15.1 |  | 9 µM |  |  |  | 136 µM | Activity (Leishmania braziliensis [12]): Active
CC1(Cc2ccc(Cl)cc2)[N+]([O-])=c2ccccc2=[N+]1[O-] | 40 µM |  |  |  |  | 1.42% | 1.4 |  | 55 µM | 
[O-][N+]1=c2ccc(Br)cc2=[N+]([O-])C12CCCC2 | 16.3 µM | 3.5 µM | 3.7 | 83.8% | 26.7 µM | 0.82% | 6.1 | 91.5% | 100 µM | Activity (Trypanosoma cruzi [10]): Active; Activity (Trypanosoma cruzi [9]): inactive; Activity (Leishmania braziliensis [12]): Active; Activity (Trypanosoma cruzi [13]): 0%; Activity (Trypanosoma cruzi [14]): Active; Activity (Trypanosoma cruzi [17]): 35%; Activity (Trypanosoma cruzi [19]): 16%; Activity (Trypanosoma cruzi [20]): 16%
[O-][N+]1=c2ccc(/C=N/O)cc2=[N+]([O-])C12CCCC2 | 19.8 µM | 5.7 µM | 4.9 | 29% | 26.7 µM | 0.82% | 6.6 | 65.6% | 130 µM | 
CC1CS(=O)(=O)CCN1/N=C/c1ccc([N+](=O)[O-])o1 (stereo not given) [NIFURTIMOX] | 7.7 µM | 9.7 µM |  | 87% |  |  | 44.9 | 90% | 346 µM | Activity (Trypanosoma cruzi [9]): inactive; IC50 (Trypanosoma cruzi [22]): 3.4 µM; Activity (Trypanosoma cruzi [14]): inactive; IC50 (Trypanosoma cruzi [21]): 4.9 µM

Continued, in another order:

IC50 (Trypanosoma cruzi [7]) | IC50 (Trypanosoma cruzi [8]) | SMILES | Ratio [1] | Activity (Trypanosoma cruzi [2]) | IC50 (Leishmania braziliensis [3]) | Activity (J774) | Ratio [4] | Activity (Trypanosoma cruzi [5]) | CC50 [6] | also measured
12 µM | 5.3 µM | [O-][N+]1=c2cc(Cl)c(Cl)cc2=[N+]([O-])C12CCCC2 | 7.2 | 60.9% | 5.4 µM | 1.65% | 3.3 | 67.1% | 39 µM | 
7.4 µM |  | O=C(Cn1ccnc1[N+](=O)[O-])NCc1ccccc1 [BENZNIDAZOLE] |  |  |  |  |  |  |  | Activity (Trypanosoma cruzi [9]): Active
7.9 µM | 15.8 µM | Cc1ccc2c(c1)=[N+]([O-])C1(CCCC1)[N+]=2[O-] | 7.1 | 59.3% | 8.9 µM | 1.22% | 8 | 56.5% | 63 µM | Activity (Trypanosoma cruzi [10]): Active; Activity (Trypanosoma cruzi [11]): 14.7%; Activity (Trypanosoma cruzi [9]): inactive; Activity (Leishmania braziliensis [12]): Active; Activity (Trypanosoma cruzi [13]): 1%; Activity (Trypanosoma cruzi [14]): Active; Activity (Trypanosoma cruzi [15]): 52%; Activity (Trypanosoma cruzi [16]): 34.8%; Activity (Trypanosoma cruzi [17]): 39%; Activity (Trypanosoma cruzi [18]): 24%; Activity (Trypanosoma cruzi [19]): 25%; Activity (Trypanosoma cruzi [20]): 24%
8.4 µM |  | CC1(Cc2ccc([N+](=O)[O-])cc2)[N+]([O-])=c2ccccc2=[N+]1[O-] |  |  |  | 0.47% | 14.5 |  | 122 µM | 
5.1 µM | 3.3 µM | Cc1ccc2c(c1)=[N+]([O-])C(C)(C)[N+]=2[O-] |  | 35.1% | 30.4 µM |  |  | 61.4% |  | Activity (Trypanosoma cruzi [10]): Active; Activity (Trypanosoma cruzi [9]): inactive; Activity (Leishmania braziliensis [12]): inactive; Activity (Trypanosoma cruzi [14]): inactive
5.4 µM |  | CCCCCC1(C)[N+]([O-])=c2ccccc2=[N+]1[O-] | <4.7 | 77.1% | > 50 µM | 0.01% | 43.1 | 88.2% | 233 µM | 
14.5 µM | 9.9 µM | CC1(C)[N+]([O-])=c2cc(Cl)c(Cl)cc2=[N+]1[O-] | 9.9 | 94.4% | 10.1 µM | 0.87% | 6.9 | 88.3% | 100 µM | 
10.1 µM |  | CC1(C)[N+]([O-])=c2ccc(Cl)cc2=[N+]1[O-] |  |  |  | 1.74% | 3.8 |  | 38 µM | 
8.1 µM |  | CC1(C)[N+]([O-])=c2ccc(/C=C/c3ccc(Cl)cc3)cc2=[N+]1[O-] |  |  |  | 1.48% | 6.4 |  | 52 µM | 
3.1 µM |  | CC1(C)[N+]([O-])=c2ccc(/C=C/c3ccc4c(c3)OCO4)cc2=[N+]1[O-] |  |  |  | 1.37% | 18.7 |  | 58 µM | 
9.5 µM | 6.4 µM | [O-][N+]1=c2ccccc2=[N+]([O-])C12CCCC2 | >111.1 | 94.8% | 3.6 µM | 0.75% | >42.1 | 83.7% | > 400 µM | 
